Experimental data from ChEMBL document CHEMBL5385911, “Exploring the Dispersion and Electrostatic Components in Arene-Arene Interactions between Ligands and G4 DNA to Develop G4-Ligands” (J Med Chem, 2024).
Values after ≈ are worked out from the molar mass of the structure shown. Active and inactive are the calls of the source. No cut-off for these calls is given here.

Assays:
Quadruplex DNA [1] = experiment: Stabilization of G4-quadruplex PEPu24T DNA (unknown origin) assessed as inhibition of Taq DNA polymerase activity by measuring full length DNA product at 0.24 uM pretreated for 10 mins followed by incubation with dNTPs for 15 mins by PAGE analysis; format: nucleic-acid assay; set-up: scale not given: the % may be the effect or the level left; conditions: time 25.0 min
Method in brief: (§1)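 Template made by annealing TET-labelled 25 nt primer (1 μM final) to PEPu24T (1.25 μM final) in 100 mM KCl. Reaction: 40 nM template, Taq buffer pH 8.8 with 50 mM KCl, 25 mM MgCl2, 0.05 U Taq. Compound preincubated on ice 10 min; dNTPs (100 μM) added, 37 °C 15 min. Denaturing 12% urea/formamide PAGE; full-length product expressed as % of no-compound sample; SD of ≥2 independent experiments.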

Quadruplex DNA [2] = experiment: Stabilization of 5'-FAM and 3'-TAMRA labelled c-Myc G4-quadruplex Pu24T DNA (unknown origin) assessed as increase in thermal stability of DNA structure at 5 to 40 equiv. by FRET melting assay; conditions: dose 5-40 equiv
[3] = Solubility of the compound at pH 7.4; format: physicochemical; conditions: buffer
[4] = Stabilization of double stranded PEPu24T mut DNA (unknown origin) assessed as inhibition of Taq DNA polymerase activity by measuring reduction in full length DNA product at 6 uM pretreated for 10 mins followed by incubation with dNTPs for 15 mins by PAGE analysis; conditions: time 25.0 min
Method in brief: (§2)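 Non-G4 control template: TET-labelled 25 nt primer (1 μM final) annealed to mutated PEPu24T mut (1.25 μM final) in 100 mM KCl. 40 nM template, Taq buffer pH 8.8, 25 mM MgCl2, 0.05 U Taq. Compound on ice 10 min, then 100 μM dNTPs at 37 °C 15 min. Denaturing PAGE; full-length product as % of no-compound sample.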

Quadruplex DNA [5] = experiment: Stabilization of fluorescently labelled c-Myc G4-quadruplex Pu22 DNA (unknown origin) assessed as increase in thermal stability of DNA structure at 5 to 40 equiv. by FRET melting assay; format: nucleic-acid assay; conditions: dose 5-40 equiv
Method in brief: (§3)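 Pu22 (FAM/TAMRA, 0.2 μM), folded in 10 mM lithium cacodylate pH 7.4, 2 mM KCl, 98 mM LiCl. Ligand at 5, 10, 25 or 40 equivalents. Heated 10–95 °C; donor emission at 516 nm (excitation 492 nm) normalized. Tm taken at 0.5 normalized emission; ΔTm is Tm with ligand minus Tm without ligand. Duplicate wells.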

Quadruplex DNA [6] = experiment: Stabilization of G4-quadruplex PEPu24T DNA (unknown origin) assessed as inhibition of Taq DNA polymerase activity by measuring reduction in full length DNA product at 0.048 to 6 uM pretreated for 10 mins followed by incubation with dNTPs for 15 mins by PAGE analysis; format: nucleic-acid assay; conditions: dose 0.048-6 µM, time 25.0 min; method in brief: as §1
Quadruplex DNA [7] = experiment: Binding affinity to c-Myc G4-quadruplex Pu22 DNA (unknown origin) assessed as change in entropy by isothermal titration calorimetry; format: nucleic-acid assay
Method in brief: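 Reverse titration: cell holds 20 μM ligand, syringe 120 μM prefolded G4 DNA, 20 injections in 10 mM potassium phosphate, 100 mM KCl, pH 7.4, at 19 °C. First injection 0.5 μL, then 2 μL, 120 s spacing, 1000 rpm, high-feedback mode. Data fitted to one-site binding model.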

Quadruplex DNA [8] = experiment: Stabilization of G4-quadruplex DNA in human HeLa cells assessed as increase in BG4-positive cell nuclei at 20 uM incubated for 24 hrs by immunofluorescence microscopy; format: functional, cell-based
Method in brief: (§4)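 HeLa cells (60,000 on coverslips) treated 24 h. Cells fixed in 2% paraformaldehyde, permeabilized in 0.1% Triton X-100, blocked in 2% milk. Stained with BG4–FLAG (1/3000), rabbit anti-FLAG, then Alexa594 anti-rabbit, each 1 h at 37 °C; nuclei stained with DAPI. BG4 foci per nucleus counted, 90–166 cells per condition. Welch-corrected t tests on ln-transformed data; mean ± 2SD shown.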

Quadruplex DNA [9] = experiment: Stabilization of fluorescently labelled G4-quadruplex 25Ceb DNA (unknown origin) assessed as increase in thermal stability of DNA structure at 5 uM by FRET melting assay; format: nucleic-acid assay
Method in brief: (§5)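 0.2 μM FAM/TAMRA dual-labelled oligonucleotide, prefolded in 10 mM lithium cacodylate pH 7.4, 10 mM KCl, 90 mM LiCl (95 °C 10 min, then ≥1 h cold). Ligand added and sample heated from 10 to 95 °C; donor emission at 516 nm (excitation 492 nm) normalized. Tm taken at 0.5 normalized emission; ΔTm is Tm with ligand minus Tm without ligand. Duplicate wells.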

Quadruplex DNA [10] = experiment: Binding affinity to c-Myc G4-quadruplex Pu22 DNA (unknown origin) at 0.7 equivalent by NMR titration analysis; format: nucleic-acid assay; conditions: dose 0.7 equiv
Method in brief: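 Pu22 folded at 100 μM in 10 mM potassium phosphate pH 7.4, 35 mM KCl (95 °C 10 min, cooled overnight). 10% D2O added, giving 90 μM DNA. Compound added stepwise in increasing equivalents. 1D 1H spectra with excitation sculpting, 256 scans, 298 K, 850 MHz.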

Quadruplex DNA [11] = experiment: Stabilization of fluorescently labelled G4-quadruplex Bcl2 DNA (unknown origin) assessed as increase in thermal stability of DNA structure at 5 uM by FRET melting assay; format: nucleic-acid assay; method in brief: as §5
Quadruplex DNA [12] = experiment: Stabilization of G4-quadruplex PEPu24T DNA (unknown origin) assessed as inhibition of Taq DNA polymerase activity by measuring reduction in full length DNA product at 1.2 uM pretreated for 10 mins followed by incubation with dNTPs for 15 mins by PAGE analysis; format: nucleic-acid assay; conditions: time 25.0 min; method in brief: as §1
Quadruplex DNA [13] = experiment: Stabilization of fluorescently labelled G4-quadruplex Tba DNA (unknown origin) assessed as increase in thermal stability of DNA structure at 5 uM by FRET melting assay; format: nucleic-acid assay; method in brief: as §5
dsDNA = experiment: Binding affinity to 5'-Cy5-labelled double stranded DNA ds26 (unknown origin) by microscale thermophoresis analysis; format: nucleic-acid assay
Method in brief: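 Cy5-labelled DNA held at 25 nM, folded in 10 mM phosphate, 100 mM KCl, pH 7.4 (95 °C 5 min, cooled to room temperature). Ligand in 16 1:3 dilutions in 10 mM phosphate pH 7.4, 100 mM KCl, 0.05% Tween20. Capillary fluorescence read at 20% LED power; change in fluorescence versus ligand concentration fitted by nonlinear equation for binding constant.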

Quadruplex DNA [14] = experiment: Stabilization of fluorescently labelled c-Myc G4-quadruplex Pu22 DNA (unknown origin) assessed as increase in thermal stability of DNA structure at 5 uM in presence of double stranded competitor DNA ds26 by FRET melting assay; format: nucleic-acid assay
Method in brief: (§6)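 Competition melting: 0.2 μM labelled Pu22 in 10 mM lithium cacodylate pH 7.4, 2 mM KCl, 98 mM LiCl, with ligand plus 0–100 equivalents of ds26 duplex competitor. Heated 10–95 °C; FAM emission normalized. Tm taken at 0.5 normalized emission; ΔTm is Tm with ligand minus Tm without ligand. SD of at least six independent experiments.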

Quadruplex DNA [15] = experiment: Stabilization of fluorescently labelled G4-quadruplex 21G DNA (unknown origin) assessed as increase in thermal stability of DNA structure at 5 uM by FRET melting assay; format: nucleic-acid assay; method in brief: as §5
Quadruplex DNA [16] = experiment: Stabilization of fluorescently labelled G4-quadruplex c-KIT2 DNA (unknown origin) assessed as increase in thermal stability of DNA structure at 5 uM by FRET melting assay; format: nucleic-acid assay; method in brief: as §5
Quadruplex DNA [17] = experiment: Stabilization of fluorescently labelled G4-quadruplex Bom17 DNA (unknown origin) assessed as increase in thermal stability of DNA structure at 5 uM by FRET melting assay; format: nucleic-acid assay; method in brief: as §5
THP-1 = experiment: Cytotoxicity against human THP-1 cells assessed as reduction in cell viability at <50 uM; format: toxicity, cell-based; conditions: thp-1, 50 µM
Quadruplex DNA [18] = experiment: Stabilization of fluorescently labelled G4-quadruplex Bcl2 DNA (unknown origin) assessed as increase in thermal stability of DNA structure at 2 uM by FRET melting assay; format: nucleic-acid assay; method in brief: as §5
Quadruplex DNA [19] = experiment: Stabilization of fluorescently labelled G4-quadruplex Tba DNA (unknown origin) assessed as increase in thermal stability of DNA structure at 2 uM by FRET melting assay; format: nucleic-acid assay; method in brief: as §5
Quadruplex DNA [20] = experiment: Stabilization of fluorescently labelled G4-quadruplex Bom17 DNA (unknown origin) assessed as increase in thermal stability of DNA structure at 2 uM by FRET melting assay; format: nucleic-acid assay; method in brief: as §5
Quadruplex DNA [21] = experiment: Stabilization of fluorescently labelled G4-quadruplex 21G DNA (unknown origin) assessed as increase in thermal stability of DNA structure at 2 uM by FRET melting assay; format: nucleic-acid assay; method in brief: as §5
Quadruplex DNA [22] = experiment: Stabilization of fluorescently labelled G4-quadruplex 25Ceb DNA (unknown origin) assessed as increase in thermal stability of DNA structure at 2 uM by FRET melting assay; format: nucleic-acid assay; method in brief: as §5
Quadruplex DNA [23] = experiment: Stabilization of G4-quadruplex PEPu24T DNA (unknown origin) assessed as inhibition of Taq DNA polymerase activity by measuring reduction in full length DNA product at 0.24 uM pretreated for 10 mins followed by incubation with dNTPs for 15 mins by PAGE analysis; format: nucleic-acid assay; conditions: time 25.0 min; method in brief: as §1
Quadruplex DNA [24] = experiment: Stabilization of fluorescently labelled G4-quadruplex c-KIT2 DNA (unknown origin) assessed as increase in thermal stability of DNA structure at 2 uM by FRET melting assay; format: nucleic-acid assay; method in brief: as §5
Quadruplex DNA [25] = experiment: Stabilization of fluorescently labelled c-Myc G4-quadruplex Pu22 DNA (unknown origin) assessed as increase in thermal stability of DNA structure at 2 uM in presence of double stranded competitor DNA ds26 by FRET melting assay; format: nucleic-acid assay; method in brief: as §6
Quadruplex DNA [26] = experiment: Stabilization of G4-quadruplex DNA in human HeLa cells assessed as increase in BG4-positive cell nuclei at 1 to 2 uM incubated for 24 hrs by immunofluorescence microscopy; format: functional, cell-based; conditions: dose 1-2 µM; method in brief: as §4
Quadruplex DNA [27] = experiment: Stabilization of G4-quadruplex PEPu24T DNA (unknown origin) assessed as inhibition of Taq DNA polymerase activity by measuring reduction in full length DNA product at 0.048 uM pretreated for 10 mins followed by incubation with dNTPs for 15 mins by PAGE analysis; format: nucleic-acid assay; conditions: time 25.0 min; method in brief: as §1
[28] = Stabilization of double stranded PEPu24T mut DNA (unknown origin) assessed as inhibition of Taq DNA polymerase activity by measuring reduction in full length DNA product at >4 uM pretreated for 10 mins followed by incubation with dNTPs for 15 mins by PAGE analysis; conditions: time 25.0 min; method in brief: as §2
Quadruplex DNA [29] = experiment: Stabilization of fluorescently labelled c-Myc G4-quadruplex Pu22 DNA (unknown origin) assessed as increase in thermal stability of DNA structure at 40 equiv. by FRET melting assay; format: nucleic-acid assay; method in brief: as §3

Cc1cc(NCCCN(C)C)nc(Nc2ncc3ccccc3n2)n1
Activity (Quadruplex DNA [1]): 65%
Activity (Quadruplex DNA [2]): Active
solubility [3]: 858 µM (≈ 290 µg/mL)
Activity [4]: inactive

Cc1cc(NCCCN(C)C)nc(Nc2nc3cc(C)c(C)cc3nc2C)n1
Activity (Quadruplex DNA [2]): Active
Activity (Quadruplex DNA [5]): Active
Activity (Quadruplex DNA [6]): Active
Activity [4]: inactive

Cc1cc(C)c2nc(Nc3nc(C)cc(C)n3)nc(C)c2c1
-TdeltaS (Quadruplex DNA [7]): 3.2 kcal/mol
Activity (Quadruplex DNA [8]): Active
Activity (Quadruplex DNA [9]): Active
Activity (Quadruplex DNA [10]): Active
Activity (Quadruplex DNA [11]): Active
inhibition (Quadruplex DNA [12]): 50%
Activity (Quadruplex DNA [13]): inactive
Activity (dsDNA): inactive
Activity (Quadruplex DNA [14]): Active
Activity (Quadruplex DNA [15]): Active
Activity (Quadruplex DNA [16]): Active
solubility [3]: 134 µM (≈ 39.3 µg/mL)
Activity (Quadruplex DNA [17]): Active
Activity (THP-1): Non-Toxic
Activity [4]: inactive

Cc1ccc2nc(Nc3nc(C)cc(C)n3)nc(C)c2c1
solubility [3]: 134 µM (≈ 37.4 µg/mL)
Activity [4]: inactive

Cc1cc(C)c2nc(Nc3nc(C)cc(NCCCN(C)C)n3)nc(C)c2c1
Activity (Quadruplex DNA [18]): Active
-TdeltaS (Quadruplex DNA [7]): 1.85 kcal/mol
Activity (Quadruplex DNA [19]): inactive
Activity (Quadruplex DNA [10]): Active
Activity (Quadruplex DNA [20]): Active
Activity (Quadruplex DNA [21]): Active
Activity (Quadruplex DNA [22]): Active
Activity (Quadruplex DNA [2]): Active
inhibition (Quadruplex DNA [23]): 100%
Activity (dsDNA): inactive
solubility [3]: 858 µM (≈ 326 µg/mL)
Activity (Quadruplex DNA [24]): Active
Activity (Quadruplex DNA [25]): Active
Activity (Quadruplex DNA [26]): Active
inhibition (Quadruplex DNA [27]): 50%
Activity [28]: Active

Cc1cc(C)nc(Nc2nc(C)c3cc(Cl)ccc3n2)n1
Activity [4]: inactive

COc1ccc2nc(Nc3nc(C)cc(NCCCN(C)C)n3)nc(C)c2c1
Activity (Quadruplex DNA [2]): Active
Activity (Quadruplex DNA [29]): Active
solubility [3]: 858 µM (≈ 327 µg/mL)
Activity [4]: inactive
